# Activity calls are given as the source filed them.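 How the source made its calls: active means compounds cutting cell ATP light whose fitted AC50 is at most double the top dose tried; inconclusive means flat moderate signal loss, or an unreliable curve fit; inactive means the rest.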
# Test system: ldlA[mSR-BI] CHO cells viability, CellTiter-Glo ATP luminescence, 24 h
# Test: cytotoxicity in ldlA[mSR-BI] CHO cells, dose response, cytotoxicity control for SR-BI HDL uptake inhibitor project, cell-based, CellTiter-Glo luminescence, 24 h, dry powder, set 5 (AID 602126)
# Details: not given
# Outline: (§1)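 Technique: CellTiter-Glo ATP luminescence; System: ldlA[mSR-BI] cells, cell viability measurement; Amount: 4,000 ldlA[mSR-BI] cells per well; Incubation: 24 h compound exposure at 37 °C, then 10 min with detection reagent.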
row,Compound,AC50
1,COc1cc(OC)cc(C(=O)Nc2nc(-c3ccc4c(c3)CCN4C(=O)CN(C)C)cs2)c1,20.2 µM
2,Cc1cc(C)n(CC(=O)NC2CCCc3c2cnn3-c2ccc(C)c(C)c2)n1 (configuration not stated),> 70 µM (inactive)
3,CC(C(=O)NC1CCCC1)N(C(=O)Cn1nnc(-c2ccc(Cl)cc2)n1)C1CCCCC1 (configuration not stated),> 70 µM (inactive)
4,O=C(Nc1ccccc1)c1ccccc1NS(=O)(=O)c1ccc(Cl)cc1,32.5 µM
5,O=C(Nc1cc(Cl)ccc1Cl)c1cc(Cl)ccc1NS(=O)(=O)c1ccc(Cl)c([N+](=O)[O-])c1,17.3 µM
6,CCCCCCC1CCC/C1=N\NC(N)=S (configuration not stated),2.13 µM
7,CC(C(=O)NC1CCCC1)N(C(=O)Cn1nnc(-c2ccc3c(c2)OCO3)n1)C1CCCCC1 (configuration not stated),53 µM
8,O=C(Nc1cc(Cl)ccc1Cl)c1cc(Br)ccc1NS(=O)(=O)c1ccc(Cl)c([N+](=O)[O-])c1,21 µM
9,O=C(CN(C(=O)Cn1nnc(-c2ccc(Cl)c(Cl)c2)n1)C1CCCCC1)NC1CCCC1,46.2 µM
10,O=C(CN(C(=O)Cn1nnc(-c2ccc3c(c2)OC(F)(F)O3)n1)C1CCCCC1)NC1CCCC1,> 70 µM (inactive)
11,C[C@H]1CN([C@@H](C)CO)C(=O)c2cccc(N(C)C)c2O[C@@H]1CN(C)Cc1ccc(Cl)c(Cl)c1,> 70 µM (inactive)
12,C=CCN1CCc2cc(-c3csc(NC(=O)c4ccco4)n3)ccc21,57.7 µM
13,COCC(=O)N1CCc2cc(-c3csc(NC(=O)c4cc(OC)cc(OC)c4)n3)ccc21,> 70 µM (inactive)
14,COC(=O)c1cn(C(=O)c2cccc3ccccc23)c2ccccc12,38 µM
15,N#Cc1sc2nc(C3CC3)cc(-c3ccc(Cl)cc3)c2c1N,63.1 µM
16,CCC(=O)Nc1ccc(-c2csc(NC(=O)c3cccc(OC)c3)n2)cc1,> 70 µM (inactive)
17,CCC(=O)N1CCc2cc(-c3cn4ccccc4n3)ccc21,15.8 µM
18,CCC(=O)N1CCc2cc(-c3csc(NC(=O)C4CCCO4)n3)ccc21 (configuration not stated),46.5 µM
19,CCn1c(COc2c(C)cccc2C)nnc1SCC(=O)N1CCN(c2ccccc2)CC1,65.2 µM
20,O=C(Nc1cc(C(F)(F)F)ccc1Cl)c1ccccc1NS(=O)(=O)c1ccc(Cl)cc1,0.285 µM
21,COc1cc(OC)cc(C(=O)Nc2nc(-c3ccc4c(c3)CCN4)cs2)c1,46.5 µM
22,CCOC(=O)N1CCC(NC(=O)c2ccc3c(c2)N(Cc2ccc(F)cc2)CCS3)CC1,65.5 µM
23,COc1ccc(OC)c(CCNC(=O)c2ccc3c(c2)N(Cc2ccc(F)cc2)CCS3)c1,> 70 µM (inactive)
24,CCCN1CCc2cc(-c3csc(NC(=O)c4cc(OC)cc(OC)c4)n3)ccc21,> 70 µM (inactive)
25,COC(=O)N1CCc2cc(-c3csc(NC(=O)c4cc(OC)cc(OC)c4)n3)ccc21,> 70 µM (inactive)
26,O=C(CN(C(=O)Cn1nnc(-c2ccc3c(c2)OCO3)n1)C1CCCCC1)NC1CCCC1,> 70 µM (inactive)

row,Compound,AC50
1,C[C@@H]1CN([C@@H](C)CO)C(=O)c2cc(NC(=O)Cc3cn(C)c4ccccc34)ccc2O[C@@H]1CN(C)S(=O)(=O)c1ccc(Cl)cc1,> 70 µM (inactive)
2,CCC(=O)N1CCc2cc(-c3csc(NC(=O)c4cccs4)n3)ccc21,64.4 µM
3,C[C@@H]1CN([C@H](C)CO)C(=O)c2cc(NC(=O)Cc3cn(C)c4ccccc34)ccc2O[C@@H]1CN(C)S(=O)(=O)c1ccc(F)cc1,50.8 µM
4,CCC(=O)N1CCc2cc(-c3csc(NC(=O)c4cccc(OC)c4)n3)ccc21,> 70 µM (inactive)
5,COc1ccc([C@H]2CC(=O)C=C(c3cccc4c3sc3ccccc34)C2)cc1OC,> 70 µM (inactive)
6,COc1cc(OC)cc(C(=O)Nc2nc(-c3ccc4c(c3)CCN4C(C)=O)cs2)c1,> 70 µM (inactive)
7,C[C@H]1CN([C@@H](C)CO)C(=O)c2cccc(NC(=O)Nc3ccc(F)cc3)c2O[C@@H]1CN(C)Cc1ccc(Cl)c(Cl)c1,21.6 µM
8,CCc1sc(N2C(=O)C3C4CCC(C4=C(C)C)C3C2=O)nc1-c1ccccc1 (configuration not stated),> 70 µM (inactive)
9,C[C@H]1CN([C@@H](C)CO)C(=O)c2cc(NC(=O)Nc3ccccc3)ccc2O[C@@H]1CN(C)Cc1ccc(Cl)c(Cl)c1,57 µM
10,COc1cc(OC)cc(C(=O)Nc2nc(-c3ccc4c(c3)CCN4C(=O)OC(C)(C)C)cs2)c1,> 70 µM (inactive)
11,CC(C)NC(=O)Nc1cccc2c1O[C@H](CN(C)Cc1ccc(Cl)c(Cl)c1)[C@@H](C)CN([C@@H](C)CO)C2=O,> 70 µM (inactive)
12,Cc1cc(SC(C)C(=O)Nc2ncc(Cl)cc2Cl)nc2ccccc12 (configuration not stated),35.1 µM
13,C[C@H]1CN([C@@H](C)CO)C(=O)c2cccc(NC(=O)Nc3ccccc3)c2O[C@@H]1CN(C)Cc1ccccc1,> 70 µM (inactive)
14,CCC(=O)N1CCc2cc(-c3csc(NC(=O)c4cc(OC)c(OC)c(OC)c4)n3)ccc21,> 70 µM (inactive)
15,CCOc1ccccc1/C=C/c1onc(C)c1S(=O)(=O)N1CCC(C(=O)NC(C)(C)C)CC1,> 70 µM (inactive)
16,O=C(Nc1ccc(-c2nc3cc(NC(=O)c4ccccc4[N+](=O)[O-])ccc3o2)cc1)c1ccccc1[N+](=O)[O-],36.3 µM
17,CCc1cc2cc3c(cc2nc1SCC(=O)OC(C)C)OCO3,> 70 µM (inactive)
18,CS(=O)(=O)N1CCc2cc(-c3csc(NC(=O)c4ccco4)n3)ccc21,> 70 µM (inactive)
19,CCC(=O)N1CCc2cc(-c3csc(N(C)C(=O)c4cc(OC)cc(OC)c4)n3)ccc21,15.1 µM
20,C[C@H](CO)N1C[C@H](C)[C@@H](CN(C)S(=O)(=O)c2ccc(Cl)cc2)Oc2ccc(NC(=O)Cc3cn(C)c4ccccc34)cc2C1=O,> 70 µM (inactive)
21,CCC(=O)N1CCc2cc(-c3csc(NC(=O)c4cccc(OC)n4)n3)ccc21,66.5 µM
22,O=C(Nc1ccccc1Cl)c1ccccc1NS(=O)(=O)c1ccccc1,37.2 µM
23,O=C(Nc1nc(-c2ccc3c(c2)CCN3)cs1)c1ccco1,> 70 µM (inactive)
24,O=C(Nc1ccc(Cl)cc1C(=O)c1ccc(Cl)cc1)c1cc(Br)ccc1NS(=O)(=O)c1ccc(Cl)cc1,4.98 µM
25,COc1ccc(-c2nnn(CC(=O)N(CC(=O)NC3CCCC3)C3CCCCC3)n2)cc1OC,> 70 µM (inactive)
26,O=C(Nc1cccc(NC(=O)c2cc([N+](=O)[O-])ccc2Cl)n1)c1cc([N+](=O)[O-])ccc1Cl,21.9 µM

row,Compound,AC50
1,CC(C(=O)NC1CCCC1)N(C(=O)Cn1nnc(-c2cccc(F)c2)n1)C1CCCCC1 (configuration not stated),> 70 µM (inactive)
2,CCC(=O)Nc1ccc(-c2csc(N)n2)cc1,> 70 µM (inactive)
3,C[C@@H]1CN([C@H](C)CO)C(=O)c2cc(NC(=O)Cc3cn(C)c4ccccc34)ccc2O[C@H]1CN(C)S(=O)(=O)c1ccccc1,49.8 µM
4,CCC(=O)N1CCc2cc(-c3csc(NC(=O)c4cc(OC)cc(OC)c4)n3)ccc21,> 70 µM (inactive)
5,C[C@@H]1CN([C@H](C)CO)C(=O)c2cc(NC(=O)Cc3cn(C)c4ccccc34)ccc2O[C@@H]1CN(C)S(=O)(=O)c1ccc(Cl)cc1,> 70 µM (inactive)
6,CC(C(=O)NC1CCCC1)N(C(=O)Cn1nnc(-c2ccc3c(c2)OC(F)(F)O3)n1)C1CCCCC1 (configuration not stated),55.2 µM
7,Cc1ccccc1NC(=O)NCC1CCN(c2ccc(S(=O)(=O)N3CCOCC3)cc2)CC1,58.3 µM
8,O=C(Nc1ccc(-c2nc3cc(NC(=O)c4ccccc4Cl)ccc3o2)cc1)c1ccccc1Cl,43.9 µM
9,COc1ccc(-c2nc(CC(=O)N(C3CCCCC3)C(C)C(=O)NC3CCCC3)cs2)cc1OC (configuration not stated),67 µM
10,C[C@H]1CN([C@@H](C)CO)C(=O)c2cc(NC(=O)Cc3cn(C)c4ccccc34)ccc2O[C@H]1CN(C)S(=O)(=O)c1ccc(Cl)cc1,> 70 µM (inactive)
11,C[C@H](CO)N1C[C@H](C)[C@H](CN(C)S(=O)(=O)c2ccc(F)cc2)Oc2ccc(NC(=O)Cc3cn(C)c4ccccc34)cc2C1=O,> 70 µM (inactive)
12,CC(C(=O)NC1CCCC1)N(C(=O)Cn1nnc(-c2ccc(Cl)c(Cl)c2)n1)C1CCCCC1 (configuration not stated),37 µM
13,COc1ccc(-c2cc(CC(=O)N(C3CCCCC3)C(C)C(=O)NC3CCCC3)no2)cc1OC (configuration not stated),> 70 µM (inactive)
14,C[C@H]1CN([C@@H](C)CO)C(=O)c2cc(NC(=O)Cc3cn(C)c4ccccc34)ccc2O[C@@H]1CN(C)S(=O)(=O)c1ccc(Cl)cc1,> 70 µM (inactive)
15,O=C(Nc1ccc(-c2nc3ccc(NC(=O)c4ccccc4)cc3[nH]2)cc1)c1ccccc1,2.63 µM
16,CCC(=O)N1CCc2cc(-c3csc(NC(=O)c4cccc(OC(F)(F)F)c4)n3)ccc21,> 70 µM (inactive)
17,CCC(=O)N1CCc2cc(-c3csc(NC(=O)c4ccco4)n3)ccc21,> 70 µM (inactive)
18,COc1cc(OC)cc(C(=O)Nc2nc(-c3ccc4[nH]ccc4c3)cs2)c1,15.6 µM
19,CCNC(=O)N1CCc2cc(-c3csc(NC(=O)c4cc(OC)cc(OC)c4)n3)ccc21,60 µM
20,CC(C)C(=O)N1CCc2cc(-c3csc(NC(=O)c4ccco4)n3)ccc21,> 70 µM (inactive)
21,COc1cccc(-c2csc(N3CCN(C(=S)Nc4cccc(Cl)c4)CC3)n2)c1,51.7 µM
22,COc1ccc(-c2nnn(CC(=O)N(C3CCCCC3)C(C)(C)C(=O)NC3CCCC3)n2)cc1OC,> 70 µM (inactive)
23,C[C@@H]1CN([C@@H](C)CO)C(=O)c2cc(NC(=O)Cc3cn(C)c4ccccc34)ccc2O[C@@H]1CN(C)S(=O)(=O)c1ccc(F)cc1,> 70 µM (inactive)
24,O=C(Nc1ccc(-c2nc3ccc(NC(=O)c4ccc(Cl)cc4)cc3[nH]2)cc1)c1ccc(Cl)cc1,1.3 µM

# Test system: not listed separately
# Test: as above
# Details: ldlA[mSR-BI] CHO cells viability, CellTiter-Glo ATP luminescence, 24 h; at 35 µM (top of the series)
# Outline: as §1
row,Compound,"activity change, negative = cytotoxicity"
1,Cc1ccc(-c2nnc(N3CCC(C)CC3)c3ccccc23)cc1C,-8.22% (inactive)
2,CCC(=O)N1CCc2cc(-c3coc(NC(=O)c4ccco4)n3)ccc21,-8.19% (inactive)
3,C[C@@H]1CN([C@H](C)CO)C(=O)c2cc(NC(=O)Cc3cn(C)c4ccccc34)ccc2O[C@H]1CN(C)S(=O)(=O)c1ccc(F)cc1,-29.1% (inactive)
4,CCC(=O)N1CCc2cc(-c3coc(N)n3)ccc21,3.91% (inactive)
5,CCC(=O)N1CCc2cc(-c3csc(NC(=O)c4ccno4)n3)ccc21,0.915% (inactive)
6,CC(C)(C)OC(=O)N1CCc2cc(-c3noc(NC(=O)c4ccco4)n3)ccc21,-3.91% (inactive)

# From PubChem BioAssay AID602126 (Broad Institute, 2011)
